Assay results: ChEMBL document CHEMBL1147862, “Studies on synthesis and pharmacological activities of 3,6-disubstituted-1,2,4-triazolo[3,4-b]-1,3,4-thiadiazoles and their dihydro analogues” (2007)

Legend:
Format in all cases: functional
Bacillus subtilis [1] = test: Antibacterial activity against Bacillus subtilis at 30 ug/ml by agar plate diffusion technique; conditions: read-out: IZ
Candida albicans [2] = test: Antifungal activity against Candida albicans at 30 ug/ml by paper disc method; conditions: read-out: IZ
Aspergillus niger [3] = test: Antifungal activity against Aspergillus niger at 30 ug/ml by paper disc method; conditions: read-out: IZ
Escherichia coli [4] = test: Antibacterial activity against Escherichia coli at 10 ug/ml by agar plate diffusion technique; conditions: read-out: IZ
Aspergillus niger [5] = test: Antifungal activity against Aspergillus niger at 10 ug/ml by paper disc method; conditions: read-out: IZ
Escherichia coli [6] = test: Antibacterial activity against Escherichia coli at 30 ug/ml by agar plate diffusion technique; conditions: read-out: IZ
Bacillus subtilis [7] = test: Antibacterial activity against Bacillus subtilis at 10 ug/ml by agar plate diffusion technique; conditions: read-out: IZ
Escherichia coli [8] = test: Antibacterial activity against Escherichia coli at 20 ug/ml by agar plate diffusion technique; conditions: read-out: IZ
Staphylococcus aureus [9] = test: Antibacterial activity against Staphylococcus aureus at 20 ug/ml by agar plate diffusion technique; conditions: read-out: IZ
Pseudomonas aeruginosa [10] = test: Antibacterial activity against Pseudomonas aeruginosa at 20 ug/ml by agar plate diffusion technique; conditions: read-out: IZ
Candida albicans [11] = test: Antifungal activity against Candida albicans at 10 ug/ml by paper disc method; conditions: read-out: IZ
Staphylococcus aureus [12] = test: Antibacterial activity against Staphylococcus aureus at 10 ug/ml by agar plate diffusion technique; conditions: read-out: IZ
Bacillus subtilis [13] = test: Antibacterial activity against Bacillus subtilis at 20 ug/ml by agar plate diffusion technique; conditions: read-out: IZ
Staphylococcus aureus [14] = test: Antibacterial activity against Staphylococcus aureus at 30 ug/ml by agar plate diffusion technique; conditions: read-out: IZ
Pseudomonas aeruginosa [15] = test: Antibacterial activity against Pseudomonas aeruginosa at 10 ug/ml by agar plate diffusion technique; conditions: read-out: IZ
Candida albicans [16] = test: Antifungal activity against Candida albicans at 20 ug/ml by paper disc method; conditions: read-out: IZ
Pseudomonas aeruginosa [17] = test: Antibacterial activity against Pseudomonas aeruginosa at 30 ug/ml by agar plate diffusion technique; conditions: read-out: IZ
Aspergillus niger [18] = test: Antifungal activity against Aspergillus niger at 20 ug/ml by paper disc method; conditions: read-out: IZ
Mus musculus [19] = test: Analgesic activity in Swiss mouse assessed as increase in reaction time at 20 mg/kg, po after 60 mins by Eddy's hot plate technique
Summary of the method: (§1)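 Swiss mice of either sex, 25–35 g, placed one at a time on a hot plate held at 55 °C. End point is paw licking or jumping, whichever comes first, with a 15 s cut-off to avoid paw injury. Reaction time is recorded and reported as percent increase in reaction time.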

Mus musculus [20] = test: Analgesic activity in Swiss mouse assessed as increase in reaction time at 20 mg/kg, po after 30 mins by Eddy's hot plate technique; summary of the method: as §1
Mus musculus [21] = test: Analgesic activity in Swiss mouse assessed as increase in reaction time at 20 mg/kg, po after 90 mins by Eddy's hot plate technique; summary of the method: as §1

Q: How did the zone of inhibition at 30 µg/mL (Bacillus subtilis [1]) turn out when CN[C@H](CC(C)C)C(=O)N[C@H]1C(=O)N[C@@H](CC(N)=O)C(=O)N[C@H]2C(=O)N[C@H]3C(=O)N[C@H](C(=O)N[C@H](C(=O)O)c4cc(O)cc(O)c4-c4cc3ccc4O)[C@H](O)c3ccc(c(Cl)c3)Oc3cc2cc(c3O[C@@H]2O[C@H](CO)[C@@H](O)[C@H](O)[C@H]2O[C@H]2C[C@](C)(N)[C@H](O)[C@H](C)O2)Oc2ccc(cc2Cl)[C@H]1O [VANCOMYCIN] was run?
A: 23 mm

Q: With COC1=CC(=O)C[C@@H](C)[C@]12Oc1c(Cl)c(OC)cc(OC)c1C2=O [GRISEOFULVIN] as the compound, how does the zone of inhibition at 30 µg/mL (Candida albicans [2]) read?
A: 24.7 mm

Q: What about the zone of inhibition at 30 µg/mL (Aspergillus niger [3]) of the same compound?
A: 23.1 mm

Q: Which results are given for Cc1occc1-c1nnc(S)n1N?
A: zone of inhibition at 10 µg/mL (Escherichia coli [4]): 6.74 mm; zone of inhibition at 10 µg/mL (Aspergillus niger [5]): 3.27 mm; zone of inhibition at 30 µg/mL (Escherichia coli [6]): 12.8 mm; zone of inhibition at 30 µg/mL (Candida albicans [2]): 12.4 mm; zone of inhibition at 10 µg/mL (Bacillus subtilis [7]): 5.8 mm; zone of inhibition at 20 µg/mL (Escherichia coli [8]): 9.16 mm; zone of inhibition at 20 µg/mL (Staphylococcus aureus [9]): 8.16 mm; zone of inhibition at 20 µg/mL (Pseudomonas aeruginosa [10]): 9.16 mm; zone of inhibition at 10 µg/mL (Candida albicans [11]): 3 mm; zone of inhibition at 10 µg/mL (Staphylococcus aureus [12]): 5.46 mm; zone of inhibition at 20 µg/mL (Bacillus subtilis [13]): 8.94 mm; zone of inhibition at 30 µg/mL (Staphylococcus aureus [14]): 11.3 mm; zone of inhibition at 10 µg/mL (Pseudomonas aeruginosa [15]): 6.12 mm; zone of inhibition at 20 µg/mL (Candida albicans [16]): 6.82 mm; zone of inhibition at 30 µg/mL (Bacillus subtilis [1]): 11.2 mm; zone of inhibition at 30 µg/mL (Aspergillus niger [3]): 13.5 mm; zone of inhibition at 30 µg/mL (Pseudomonas aeruginosa [17]): 12.8 mm; zone of inhibition at 20 µg/mL (Aspergillus niger [18]): 6.94 mm

Q: For O=C(N[C@H](CO)[C@H](O)c1ccc([N+](=O)[O-])cc1)C(Cl)Cl [CHLORAMPHENICOL], which zone of inhibition at 30 µg/mL (Escherichia coli [6]) is on record?
A: 23.7 mm

Q: And the zone of inhibition at 30 µg/mL (Staphylococcus aureus [14])?
A: 26.1 mm

Q: What about the zone of inhibition at 30 µg/mL (Bacillus subtilis [1]) of the same compound?
A: 24.6 mm

Q: What about the zone of inhibition at 30 µg/mL (Pseudomonas aeruginosa [17]) of the same compound?
A: 25.4 mm

Q: O=C([O-])Cc1ccccc1Nc1c(Cl)cccc1Cl.[Na+] [DICLOFENAC SODIUM] was tested. Which Activity (Mus musculus [19]) did it give?
A: 38.15%

Q: And the Activity (Mus musculus [20])?
A: 32.23%

Q: And the Activity (Mus musculus [21])?
A: 43.25%

Q: For NCC[C@H](O)C(=O)N[C@@H]1C[C@H](N)[C@@H](O[C@H]2O[C@H](CN)[C@@H](O)[C@H](O)[C@H]2O)[C@H](O)[C@H]1O[C@H]1O[C@H](CO)[C@@H](O)[C@H](N)[C@H]1O [AMIKACIN], which zone of inhibition at 30 µg/mL (Pseudomonas aeruginosa [17]) is on record?
A: 23 mm

Q: Which zone of inhibition at 10 µg/mL (Escherichia coli [4]) does the source give for COc1ccc(Cl)c(-c2nnc(S)n2N)c1 here?
A: 5.08 mm

Q: What about the zone of inhibition at 10 µg/mL (Aspergillus niger [5]) of the same compound?
A: 2.59 mm

Q: What about the zone of inhibition at 30 µg/mL (Escherichia coli [6]) of the same compound?
A: 9.17 mm

Q: And the zone of inhibition at 30 µg/mL (Candida albicans [2])?
A: 9.79 mm

Q: What about the zone of inhibition at 10 µg/mL (Bacillus subtilis [7]) of the same compound?
A: 4.25 mm

Q: What about the zone of inhibition at 20 µg/mL (Escherichia coli [8]) of the same compound?
A: 7.16 mm

Q: What about the zone of inhibition at 20 µg/mL (Staphylococcus aureus [9]) of the same compound?
A: 7.28 mm

Q: And the zone of inhibition at 20 µg/mL (Pseudomonas aeruginosa [10])?
A: 7.26 mm

Q: And the zone of inhibition at 10 µg/mL (Candida albicans [11])?
A: 2.33 mm

Q: And the zone of inhibition at 10 µg/mL (Staphylococcus aureus [12])?
A: 5.16 mm

Q: And the zone of inhibition at 20 µg/mL (Bacillus subtilis [13])?
A: 7.05 mm

Q: What about the zone of inhibition at 30 µg/mL (Staphylococcus aureus [14]) of the same compound?
A: 9.06 mm

Q: What about the zone of inhibition at 10 µg/mL (Pseudomonas aeruginosa [15]) of the same compound?
A: 5.23 mm

Q: What about the zone of inhibition at 20 µg/mL (Candida albicans [16]) of the same compound?
A: 5.18 mm

Q: And the zone of inhibition at 30 µg/mL (Bacillus subtilis [1])?
A: 10.1 mm

Q: And the zone of inhibition at 30 µg/mL (Aspergillus niger [3])?
A: 11 mm

Q: What about the zone of inhibition at 30 µg/mL (Pseudomonas aeruginosa [17]) of the same compound?
A: 9.1 mm

Q: And the zone of inhibition at 20 µg/mL (Aspergillus niger [18])?
A: 5.02 mm
